Calls of active or inactive are those of the source. The rule behind the calls is not given here.
Columns and labels:
[1] = system: 2H4; assay: Immunostimulatory activity in mouse NKT hybridoma 2H4 cells assessed as IL-2 production at 100 ng/ml after 24 hrs by plate-bound mCD1d presenting assay; format: functional, cell-based
How it was run: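 Plates were coated with mouse CD1d protein overnight at 4 °C, PBS-washed and blocked with PBS/10% FCS for 1 h. Compound at 100 ng/mL was loaded for 24 h at 37 °C, then washed off. 2H4 NKT hybridoma cells were added, and IL-2 was measured by ELISA after 24 h. Data are mean ± SD of three independent experiments, with Student's t test against vehicle.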

[2] = species: Mus musculus; assay: Immunostimulatory activity in C57BL/6 mouse splenocytes assessed as IL-4 production at 100 ng/ml after 72 hrs by ELISA; format: functional, cell-based
How it was run: (§1)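 C57BL/6 mouse splenocytes were cultured for 72 h with compound at 100 ng/mL or DMSO vehicle in RPMI1640 with 10% FCS, humidified 5% CO2. IFN-γ and IL-4 in the supernatants were measured by ELISA. Assays were run in triplicate and reported as mean ± SD.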

[3] = species: Mus musculus; assay: Immunostimulatory activity in C57BL/6 mouse splenocytes assessed as IFN-gamma production at 100 ng/ml after 72 hrs by ELISA; format: functional, cell-based; how it was run: as §1
[4] = system: Mus musculus; assay: In vivo immunostimulatory activity in C57BL/6 mouse assessed as increase in serum IL-4 level at 1 ug, ip after 2 to 24 hrs by ELISA; format: functional, organism-based
How it was run: (§2)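 C57BL/6 mice were given compound by intraperitoneal injection. Serum IFN-γ and IL-4 were measured at 2 h and at a later time point. Data are mean ± SD.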

[5] = system: Mus musculus; assay: In vivo immunostimulatory activity in C57BL/6 mouse assessed as increase in serum IFN-gamma level at 1 ug, ip after 2 hrs by ELISA; format: functional, organism-based; how it was run: as §2
[6] = species: Mus musculus; assay: Immunostimulatory activity in C57BL/6 mouse splenocytes assessed as IL-4/IFN-gamma ratio at 100 ng/ml after 72 hrs by ELISA; format: functional, cell-based
How it was run: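 Whole C57BL/6 splenocytes were given compound at 100 ng/mL or DMSO for 72 h in RPMI1640 with 10% FCS. Supernatant IL-4 and IFN-γ were measured by ELISA. The IL-4/IFN-γ ratio was normalized to the DMSO control. Triplicate, mean ± SD.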

[7] = system: Mus musculus; assay: In vivo immunostimulatory activity in C57BL/6 mouse assessed as increase in serum IFN-gamma level at 1 ug, ip after 24 hrs by ELISA; format: functional, organism-based; how it was run: as §2

Question: `CCCCCCCC/C=C\CCCCCCCC(=O)OC[C@@H](O)COP(=O)(O)OCCN` was tested. Which Activity [1] did it give?
Answer: Active

Question: What about the Activity [2] of the same molecule?
Answer: Active

Question: What about the Activity [3] of the same molecule?
Answer: Active

Question: What about the Activity [4] of the same molecule?
Answer: Active

Question: And the Activity [5]?
Answer: Active

Question: What about the Activity [6] of the same molecule?
Answer: Active

Question: And the Activity [7]?
Answer: inactive

Question: What does the source list for `CCCCCCCCCCCCCC/C=C\OC[C@@H](O)COP(=O)(O)OCCN`?
Answer: Activity [2]: Active; Activity [3]: Active; Activity [4]: Active; Activity [5]: Active; Activity [6]: Active

Question: `CCCCCCCC/C=C\CCCCCCCCCCCCOC[C@@H](O)COP(=O)(O)OCCN` was tested. Which Activity [1] did it give?
Answer: Active

Question: What about the Activity [2] of the same molecule?
Answer: Active

Question: And the Activity [3]?
Answer: Active

Question: What about the Activity [4] of the same molecule?
Answer: Active

Question: What about the Activity [5] of the same molecule?
Answer: Active

Question: And the Activity [6]?
Answer: Active

Question: And the Activity [7]?
Answer: inactive

Question: How did the Activity [1] turn out when `CCCCC/C=C\C/C=C\CCCCCCCC/C=C\OC[C@@H](O)COP(=O)(O)OCCN` was run?
Answer: Active

Question: And the Activity [3]?
Answer: Active

Question: What about the Activity [4] of the same molecule?
Answer: Active

Question: What about the Activity [5] of the same molecule?
Answer: Active

Question: And the Activity [6]?
Answer: Active

Question: And the Activity [7]?
Answer: inactive

Question: For `CCCCCCCC/C=C\CCCCCCCCC#COC[C@@H](O)COP(=O)(O)OCCN`, which Activity [1] is on record?
Answer: Active

Question: And the Activity [2]?
Answer: Active

Question: And the Activity [3]?
Answer: Active

Question: And the Activity [4]?
Answer: Active

Question: And the Activity [5]?
Answer: Active

Question: What about the Activity [6] of the same molecule?
Answer: Active

Question: What about the Activity [7] of the same molecule?
Answer: inactive

Question: Which Activity [1] does the source give for `CCCCC/C=C\C/C=C\CCCCCCCCC#COC[C@@H](O)COP(=O)(O)OCCN` here?
Answer: Active

Question: What about the Activity [3] of the same molecule?
Answer: Active

Question: And the Activity [4]?
Answer: Active

Question: And the Activity [5]?
Answer: Active

Question: And the Activity [6]?
Answer: Active

Question: What about the Activity [7] of the same molecule?
Answer: inactive

Source: ChEMBL document CHEMBL3259564, “Synthesis and evaluation of immunostimulant plasmalogen lysophosphatidylethanolamine and analogues for natural killer T cells” (Bioorg Med Chem, 2014)
